Source: PubChem (Sanford-Burnham Center for Chemical Genomics)
XBP1 UPR activ – adaptive UPR (XBP1) activation; CHO-XBP1 luciferase reporter, IRE1-XBP1 UPR activation, luminescence; percent of tunicamycin response, DMSO as zero; 330,000 tested, 0.33% active; AID 463104; activation, % at 20 µM;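 active = versus positive control, 20 µM dose yields 30% or more activation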
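Material: CHO cell line with stable XBP1 luciferase reporter; schedule: 16-18 h cell attachment at 37 °C, then 6 h compound exposure; signal: glow luminescence from Steady-Glo reagent; medium: serum-containing F12 medium, 10% FBS; benchmarks: tunicamycin 10 µg/mL and vehicle-only wells; read-out: percent activation relative to tunicamycin reference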
Mdm2 MdmX PPI – human Mdm2/MdmX binding inhibition; O15151+Q00987; SaOS-2 split-luciferase Mdm2/MdmX complementation, luminescence; inhibition, % at 8 µM; 330,000 tested, 3% active; AID 485346;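 active = inhibition of at least 50% at 8 µM in the primary screen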
Apaf-1 inh – human Apaf-1 inhibition | O14727 | reconstituted apoptosome caspase-3 activity, DEVD-Rh110 fluorescence | inhibition, % at 20 µM | 330,000 tested, 0.71% active; active = inhibition of at least 40% at 20 µM
Target sequence (O14727 whole entry, looked up): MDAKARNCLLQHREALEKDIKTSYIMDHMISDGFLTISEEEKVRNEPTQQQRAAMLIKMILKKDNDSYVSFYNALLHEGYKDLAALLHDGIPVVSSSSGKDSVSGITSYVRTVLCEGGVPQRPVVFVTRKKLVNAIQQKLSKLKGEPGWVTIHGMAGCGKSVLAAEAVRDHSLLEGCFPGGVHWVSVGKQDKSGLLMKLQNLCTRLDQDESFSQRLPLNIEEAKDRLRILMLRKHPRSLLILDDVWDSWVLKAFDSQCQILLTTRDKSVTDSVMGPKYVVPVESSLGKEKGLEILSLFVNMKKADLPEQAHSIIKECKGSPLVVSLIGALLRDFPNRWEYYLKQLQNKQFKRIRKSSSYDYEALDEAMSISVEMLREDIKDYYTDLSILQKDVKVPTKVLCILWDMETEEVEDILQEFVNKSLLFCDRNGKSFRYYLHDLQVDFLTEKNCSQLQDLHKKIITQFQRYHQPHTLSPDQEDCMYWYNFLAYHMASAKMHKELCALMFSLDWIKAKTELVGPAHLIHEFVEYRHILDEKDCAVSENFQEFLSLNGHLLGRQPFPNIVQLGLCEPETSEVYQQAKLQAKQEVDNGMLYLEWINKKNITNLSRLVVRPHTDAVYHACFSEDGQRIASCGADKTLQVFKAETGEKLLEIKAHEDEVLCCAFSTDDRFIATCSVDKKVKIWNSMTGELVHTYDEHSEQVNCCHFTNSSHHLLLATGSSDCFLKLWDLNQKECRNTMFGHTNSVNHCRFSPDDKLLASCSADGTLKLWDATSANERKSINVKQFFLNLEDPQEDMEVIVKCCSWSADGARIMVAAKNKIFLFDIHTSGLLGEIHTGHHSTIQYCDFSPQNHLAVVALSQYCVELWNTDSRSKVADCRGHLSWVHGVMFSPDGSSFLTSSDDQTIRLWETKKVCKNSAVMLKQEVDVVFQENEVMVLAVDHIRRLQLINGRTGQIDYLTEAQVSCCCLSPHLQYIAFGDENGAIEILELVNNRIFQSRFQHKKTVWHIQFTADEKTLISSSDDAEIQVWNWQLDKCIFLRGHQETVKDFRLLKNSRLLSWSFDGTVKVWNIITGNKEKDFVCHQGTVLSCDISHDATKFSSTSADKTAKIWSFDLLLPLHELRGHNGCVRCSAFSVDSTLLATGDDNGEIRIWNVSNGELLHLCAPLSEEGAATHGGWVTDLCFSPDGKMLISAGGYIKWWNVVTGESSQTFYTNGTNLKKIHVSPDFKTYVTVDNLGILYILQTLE
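Material: reconstituted apoptosome with Apaf-1, cytochrome c, caspase-9, procaspase-3, dATP / Buffer or medium: pH 7.5 Hepes buffer with CHAPS, BSA, DTT / Also added: cytochrome c with DEVD-Rh110 / Schedule: compound with Apaf-1, dATP, procaspase-3 30 min, then 50 min reaction, room temperature / Technique: rhodamine 110 fluorescence at Ex 480/Em 540 nm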
UPR CHOP act – apoptotic UPR (CHOP) activation; activation, % at 10 µM; 330,000 tested, 0.34% active; AID 449763; CHO-CHOP luciferase reporter, luminescence; percent of tunicamycin response over DMSO baseline;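 active = at 10 µM dose, activation of 40% or more, normalized to positive control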
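assay system = CHO CHOP reporter cells | amount = 500 CHO-CHOP cells per well | buffer or medium = F12 with 10% FBS | incubation = 16-18 h cell attachment, then 6 h compound exposure, 37 °C | detection = luminescence read with Steady-Glo | read-out = percent activation relative to tunicamycin control | controls = tunicamycin high control, DMSO low control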
UBC13 polyUb – human UBC13 polyubiquitination inhibition; P61088; UBC13 polyubiquitin chain formation, TR-FRET; AID 485273; inhibition, % at 20 µM; 330,000 tested, 0.47% active; in the data active = inhibition above about 45%, passing the limit was not always enough
Mdm2 MdmX conf – human Mdm2/MdmX binding inhibition, confirmed; shares compounds with Mdm2 MdmX PPI; luminescent assay; inhibition, % at 8 µM; 10,000 tested, 55% active; AID 489028; in the data active = inhibition above about 40%
FLuc counter – counter-screen for Mdm2/MdmX inhibitors: full-length luciferase; inhibition, % at 8 µM; SaOS-2 full-length luciferase counterscreen, luminescence; AID 504607; shares compounds with Mdm2 MdmX PPI; 6,200 tested, 77% active;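 active = mean inhibition at 8 µM reaching about 37%, which flags the compound as non-specific, limit read from the data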;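 also: p53-null SaOS-2 cells with luciferase driven by a doxycycline-inducible promoter; compound on cells about two nights before reading with doxycycline added after day one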
Each line names hits and unclear results; the compound was inactive in the other large screens (follow-up assays come after a bar, where shown). Most compounds without a hit are left out; they make up all but 4.1% or so of the library.

COc1ccc([C@@H]2[C@@H]3C(=O)N(C(C)(C)C)C(=O)[C@@H]3[C@]3(Cc4ccccc4)C(=O)N(c4ccc(Br)cc4)C(=O)N23)cc1	Mdm2 MdmX PPI 63 | Mdm2 MdmX conf 71 | FLuc counter inactive
CCOC(=O)C1=C(C)Nc2ccccc2N=C1NC(=O)c1cc(C)on1	none
CN(CC(=O)Nc1cccc(F)c1)C(=O)COc1cccc2c1OC(C)(C)C2	none
O=C(N/N=C\c1ccc([N+](=O)[O-])s1)c1cncc(Br)c1	Mdm2 MdmX PPI 58.1 | Mdm2 MdmX conf 43.8 | FLuc counter 45.5
COc1ccc(CNC(=O)COc2ccc(S(=O)(=O)N3CCOCC3)cc2C)cc1	none
CC(C)(C)OC(=O)C[C@@H]1C/C=C\C[C@@H](CC(=O)N(CCO)Cc2ccccc2)C(=O)NC[C@H](c2ccccc2)OC1=O	Mdm2 MdmX PPI 60 | Mdm2 MdmX conf 40 | FLuc counter 71
CCN(CC)Cc1c(O)ccc2occ(C(=O)c3ccc(OC)cc3)c12	none
CCc1ccn2cc(-c3cc(-c4ccccc4)no3)nc2c1	Mdm2 MdmX PPI 66 | Mdm2 MdmX conf 67 | FLuc counter 95
CC(C)(C)c1ccc(C(=O)O/N=C(\N)c2ccccn2)cc1	Mdm2 MdmX PPI 98.2 | Mdm2 MdmX conf 97.3 | FLuc counter inactive
CSc1c(CC(=O)Nc2ccccc2)n(C)c2ccccc12	Mdm2 MdmX PPI 50 | Mdm2 MdmX conf inactive
COc1ccc(NC(=O)C(=O)NCC2CCCN2S(=O)(=O)c2ccc(C)cc2)cc1 (configuration not stated)	Mdm2 MdmX PPI 66 | Mdm2 MdmX conf 79 | FLuc counter 104
O=C(Nc1ccccc1-c1nc2ccccc2s1)c1ccc(Br)o1	Mdm2 MdmX PPI 60 | Mdm2 MdmX conf inactive
CCN1CCN(c2cc(C)c3cc(NC(=S)N4CCOCC4)ccc3n2)CC1	none
COc1ccc(C(=O)O/N=C(\N)c2ccccc2Cl)cc1OC	Mdm2 MdmX PPI 86 | Mdm2 MdmX conf 44 | FLuc counter 112
Cc1c(Nc2ccc3nonc3c2[N+](=O)[O-])c(=O)n(-c2ccccc2)n1C	none
COC(=O)c1ccc(CNC(=O)c2ccc(S(=O)(=O)N3CCCC(C)C3)cc2)cc1 (configuration not stated)	none
Cn1c(=O)c2c(ncn2CC(=O)OCC(=O)NCc2ccccc2Cl)n(C)c1=O	none
Cc1noc(C)c1NC(=O)N(C)C[C@H]1Oc2c(NC(=O)Nc3ccc4c(c3)OCO4)cccc2C(=O)N([C@H](C)CO)C[C@@H]1C	none
O=C(Nc1nc2ccc(F)cc2s1)C1CCN(S(=O)(=O)c2cc([N+](=O)[O-])ccc2Cl)CC1	Mdm2 MdmX PPI 88.2 | Mdm2 MdmX conf 78.3 | FLuc counter inactive
COc1ccc(C(=O)CC2OC(=O)c3ccccc32)cc1OC (configuration not stated)	none
CC(=O)c1ccc(Oc2ncnc(N)c2[N+](=O)[O-])cc1	Mdm2 MdmX PPI 60 | Mdm2 MdmX conf 60 | FLuc counter 45
COc1cc2c(cc1OC)C(c1ccc(Br)cc1)NCC2 (configuration not stated)	none
Cc1ccc(N2CCN(C(=O)c3cc(-c4ccc(F)cc4)[nH]c3C)CC2C)cc1 (configuration not stated)	none
C[C@]12c3[nH]c4ccccc4c3CCN1C(=O)C(CC(=O)NCC13CC4CC(CC(C4)C1)C3)C[C@@H]2C(=O)N1CCCCC1 (some centres not stated)	none
Cc1ccc(CNS(=O)(=O)c2ccc(-c3cnc(C4CC4)o3)cc2)cc1	none
CCOc1c(Br)cc(CNc2ccc(N3CCOCC3)cc2)cc1OC	none
Nc1nc(Nc2ccccc2)sc1C(=O)c1ccccc1	Mdm2 MdmX PPI 62 | Mdm2 MdmX conf inactive
COc1cc(NS(=O)(=O)c2ccc(OC)c(C)c2C)c(OC)cc1Cl	Mdm2 MdmX PPI 51 | Mdm2 MdmX conf 55 | FLuc counter 63
Cc1cc(N2CCN(Cc3nc(-c4ccc(Cl)cc4)oc3C)CC2)cc(C)n1	Mdm2 MdmX PPI 64 | Mdm2 MdmX conf inactive | FLuc counter 68
COc1cc(-c2cc(-c3ccccc3)nc(SCC(=O)Nc3nccs3)c2C#N)cc(OC)c1OC	Mdm2 MdmX PPI 51, UBC13 polyUb inconclusive | Mdm2 MdmX conf inactive
N/C(=N\OC(=O)c1cccc(F)c1)c1ccccn1	none
CC(C)N(C(=O)[C@H]1C[C@H](CC(=O)NCC23CC4CC(CC(C4)C2)C3)C(=O)N2CCc3c([nH]c4cc(CCC(=O)N(C)C)ccc34)[C@]12C)C(C)C	Mdm2 MdmX PPI 81 (no result: UBC13 polyUb) | Mdm2 MdmX conf 43 | FLuc counter 60
CCOC(=O)Cn1cnc2sc3c(c2c1=O)CCC3	none
Clc1ccc(-c2noc3c2-c2nc(Cc4cccc5ccccc45)sc2CC3)cc1	none
COc1ccc2nc(NC(=O)C3CCN(S(=O)(=O)c4cccs4)CC3)sc2c1	Mdm2 MdmX PPI 52.3 | Mdm2 MdmX conf inactive
CCc1nnc(NC(=O)c2ccc(S(=O)(=O)N3CCc4ccccc4C3)cc2)s1	none
O=Nc1c(O)n(Cc2ccc(Cl)cc2)c2ccccc12	Mdm2 MdmX PPI 51 | Mdm2 MdmX conf inactive
CCN(CC)C(=O)Cn1cnc2sc(C(=O)Nc3cc(OC)c(OC)c(OC)c3)c(C)c2c1=O	none
CC(Oc1ccccc1Cl)C(=O)N(Cc1cccs1)C1CCS(=O)(=O)C1 (configuration not stated)	none
O=C(CSCc1nc2c(nnn2Cc2ccc(F)cc2)c(=O)[nH]1)Nc1cccc(C(F)(F)F)c1	none
Cc1ccc(-n2c(C)cc(/C=C3\SC(=O)NC3=O)c2C)cc1	none
CC(C)C[C@H](NC(=O)c1nc[nH]c1C(=O)NC(c1ccccc1)c1ccccc1)C(=O)OC(C)(C)C	Mdm2 MdmX PPI 89 | Mdm2 MdmX conf inactive
